Source: publication PMC2699564 (Journal of medicinal chemistry, 2009)

Key:
RIF tumors [1] = experiment: In vivo PDT efficacy; design: species or system C3H mice; conditions: for tumor free mice (tumor cure) / tumor free mice (tumor cure) at day 60: 665 nm, 135 J/cm^2, 75 mW/cm^2 at 24 h post-injection, five mice/group; for toxicity (deaths post PDT): 135 J/cm^2, five mice/group
Outline: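 Female C3H/HeJ mice received 2×10^5 RIF cells intradermally in HBSS lacking Ca²⁺/Mg²⁺. At 4–5 mm tumors, hair was removed and test compound given i.v. the day before light, at 0.5, 1.0 or 1.5 μmol/kg, five mice/group. At 24 h, mice were restrained unanaesthetised and tumor irradiated with dye laser at 665 nm: 1 cm², 75 mW/cm², 135 J/cm², 30 min. Mice were watched daily for weight loss, scabbing and regrowth; V = (L × W²)/2. Sacrificed at 400 mm³; cured if no regrowth by day 60.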

Colon-26 tumor = experiment: microPET imaging, RUV and relative tumor activity, Colon-26 tumor; assay type: in vivo
RIF tumor = experiment: microPET imaging, RUV and relative tumor activity, RIF tumor; assay type: in vivo
RIF tumors [2] = experiment: In vivo biodistribution of ^124I-labeled compounds; design: species or system C3H mice; conditions: for tumor uptake compared among compounds 1-3 / tumor uptake: RIF tumor; for tumor uptake compared among compounds 1-3 / liver and spleen uptake compared among compounds 1-3: 24-96 h post injection; for tumor uptake: ^124I-labeled, i.v.; for liver and spleen uptake compared among compounds 1-3: C3H mice
Outline: (§1)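 ¹²⁴I-labeled test compound (radiochemical purity >95%, in saline with 10% ethanol) given via tail vein at 15–200 μCi; 3–4 mice per compound/time point. Sacrificed at 24, 48, 72 and 96 h. Blood, tumor, heart, liver, spleen, kidney, lung, muscle, gut and stomach removed and weighed. Activity measured by gamma well counter; uptake expressed as %ID/g; mean of 3 or 4 mice.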

Colon-26 tumors = experiment: In vivo biodistribution of ^124I-labeled 1; design: species or system BALB/c mice; conditions: for tumor uptake: Colon-26 tumor, ^124I-labeled, i.v.
Outline: as §1

Colon-26 cells = experiment: In vitro cell uptake, Colon-26 cells; assay type: cell-based
[3] = system: radiation-induce fibrosarcoma (RIF) cells; experiment: In vitro photosensitizing efficacy; assay type: cell-based; conditions: 24 h incubation, 0.25 μM (Figure 8), light 0-4 J/cm^2, MTT
RIF cells = experiment: In vitro cell uptake by fluorescence, RIF cells; assay type: cell-based
Outline: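 RIF cells incubated with test compound; cellular uptake read by fluorescence at 3 and 24 h post-incubation.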

Q: CCC1=C(C)c2cc3[nH]c(cc4nc(c5c6[nH]c(cc1n2)c(C)c6C(=O)C5)[C@@H](CCC(=O)OC)[C@@H]4C)c(C)c3C(C)OCc1cccc([124I])c1 (some centres unmarked) [Compound 1, 3-{1′-(m-iodobenzyloxy)ethyl}pyropheophorbide-a methyl ester] was tested. Which “tumor free mice (tumor cure)” value (RIF tumors [1]; 1.00 μmole/kg i.v.) did it give?
A: one out of five mice was tumor free

Q: And the “tumor free mice (tumor cure) at day 60” value (RIF tumors [1]; 1.5 μmol/kg i.v.)?
A: four out of five mice were tumor free

Q: What about the “relative tumor activity over time” value (Colon-26 tumor; 24-96 h) of the same molecule?
A: increasing relative quantity of activity in the tumor

Q: What about the “relative uptake value (RUV) compared with RIF tumor” value (Colon-26 tumor; after 48 hours of injection) of the same molecule?
A: higher RUV values than RIF tumor

Q: And the “relative tumor activity (tumor activity to whole body activity in image)” value (RIF tumor; RIF tumor, ^124I-1 about constant over three scans in 3 days)?
A: ~0.035

Q: What about the “time of best tumor contrast in PET images” value (RIF tumor; both tumor models (RIF and Colon-26), post injection) of the same molecule?
A: 72 h

Q: And the “tumor uptake compared among compounds 1-3” value (RIF tumors [2])?
A: highest tumor uptake value at 24 and 48 hrs time points

Q: And the tumor uptake (RIF tumors [2]; 24 h post injection)?
A: 4.1 %ID/g

Q: What about the tumor uptake (RIF tumors [2]; 48 h post injection) of the same molecule?
A: 2.1 %ID/g

Q: And the tumor uptake (RIF tumors [2]; 72 h post injection)?
A: 0.8 %ID/g

Q: And the tumor uptake (RIF tumors [2]; 96 h post injection)?
A: 0.6 %ID/g

Q: What about the “tumor uptake in Colo-26 relative to RIF” value (Colon-26 tumors; 72 h post injection) of the same molecule?
A: 3 fold

Q: And the “tumor uptake in Colo-26 relative to RIF” value (Colon-26 tumors; 96 h post injection)?
A: 3 fold

Q: What about the tumor uptake (Colon-26 tumors; 24 h post injection) of the same molecule?
A: 4.6 %ID/g

Q: And the tumor uptake (Colon-26 tumors; 48 h post injection)?
A: 4.4 %ID/g

Q: And the tumor uptake (Colon-26 tumors; 72 h post injection)?
A: 2.5 %ID/g

Q: And the tumor uptake (Colon-26 tumors; 96 h post injection)?
A: 2.0 %ID/g

Q: What about the “blood uptake, BALB/c vs C3H mice” value (Colon-26 tumors; ^124I-labeled 1) of the same molecule?
A: slightly higher blood uptake in BALB/c mice than C3H mice

Q: And the “uptake in other organs, BALB/c vs C3H mice” value (Colon-26 tumors; ^124I-labeled 1)?
A: lower uptake in BALB/c mice than the C3H mice

Q: Which “cell uptake compared to compound 1” value (Colon-26 cells) does the source give for CCC1=C(C)c2cc3[nH]c(cc4nc(c5c6[nH]c(cc1n2)c(C)c6C(=O)C5)[C@@H](CCC(=O)N[C@@H]1[C@@H](O)[C@H](O)[C@@H](CO)O[C@H]1O)[C@@H]4C)c(C)c3C(C)OCc1cccc([124I])c1 (some centres unmarked) [Compound 2, 3-{1′-(m-iodobenzyloxy)ethyl}-17[2]-(2-amino-2-deoxy)glucosamide-pyropheo phorbide-a] here?
A: higher uptake

Q: What about the “tumor free mice (tumor cure)” value (RIF tumors [1]; 0.50 μmole/kg i.v.) of the same molecule?
A: one out of five mice was tumor free

Q: What about the “tumor free mice (tumor cure)” value (RIF tumors [1]; 1.00 μmole/kg i.v.) of the same molecule?
A: two out of five mice were tumor free

Q: And the “toxicity (deaths post PDT)” value (RIF tumors [1]; 1.5 μmol/kg i.v.)?
A: two mice died within 24 h post PDT

Q: And the “tumor free mice (tumor cure) at day 60” value (RIF tumors [1]; 1.5 μmol/kg i.v.)?
A: two out of remaining three mice were tumor free

Q: And the “liver and spleen uptake compared among compounds 1-3” value (RIF tumors [2])?
A: lower spleen and liver uptake than 3 but higher than that of 1

Q: What about the “tumor uptake compared among compounds 1-3” value (RIF tumors [2]) of the same molecule?
A: least tumor uptake among all compounds at all time points

Q: And the “in vitro PDT efficacy compared to 1” value [3]?
A: more effective than the corresponding non-carbohydrate analog 1

Q: What about the “cell uptake compared to compound 1” value (RIF cells) of the same molecule?
A: higher uptake

Q: Which “cell uptake compared to compound 1” value (Colon-26 cells) does the source give for CCC1=C(C)c2cc3[nH]c(cc4nc(c5c6[nH]c(cc1n2)c(C)c6C(=O)C5)[C@@H](CCC(=O)N[C@@H]1O[C@H](CO)[C@H](O)[C@H](O)[C@H]1O)[C@@H]4C)c(C)c3C(C)OCc1cccc([124I])c1 (some centres unmarked) [Compound 3, {1′-(m-iodobenzyloxy)ethyl}-17[2]-(1-amino-1-deoxy)galactosamide-pyro pheophorbide-a] here?
A: higher uptake

Q: And the “toxicity (deaths post PDT)” value (RIF tumors [1]; 1.00 μmole/kg i.v.)?
A: all five mice died within 24h post PDT

Q: And the “toxicity (deaths post PDT)” value (RIF tumors [1]; 1.5 μmol/kg i.v.)?
A: all five mice died within 24 h post light treatment

Q: What about the “liver and spleen uptake compared among compounds 1-3” value (RIF tumors [2]) of the same molecule?
A: considerably higher liver and spleen uptake at all time points

Q: What about the “tumor uptake compared among compounds 1-3” value (RIF tumors [2]) of the same molecule?
A: higher uptake values at the 72 and 96 hrs time points

Q: And the “in vitro PDT efficacy compared to 1” value [3]?
A: more effective than the corresponding non-carbohydrate analog 1

Q: And the “cell uptake compared to compound 1” value (RIF cells)?
A: higher uptake
